# Compound activity as filed in PubChem BioAssay.
# Hits are enriched below; roughly 2.7% of the tested compounds scored in any of these assays.
# MsrA act: bovine MsrA enzyme activators, primary screen, biochemical, absorbance, HTS; activation, % at 10.6 µM; purified bovine MsrA, absorbance read-out; 360,000 tested, 0.3% active; in the data active = activation above about 7.5%;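 also: 0% = vehicle and 100% = reference activator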
# ARFGAP1 inh: inhibitors of rat ARFGAP1 GAP activity, primary screen, biochemical, fluorescence polarization, GDP tracer. ADP-ribosylation factor GTPase-activating protein 1 (Rattus norvegicus), Q62848. Arfgap1-stimulated ARF1 GTP hydrolysis, GDP FP detection. inhibition, % at 16.5 µM. 360,000 tested, 0.26% active;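 active = inhibition above a per-plate limit, mean inhibition of low control wells plus 3 SD, cut at about 25% in these data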;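 also: 0% = DMSO wells with enzyme and 100% = wells lacking Arfgap1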
# Target sequence (Q62848 1-136 limits assumed): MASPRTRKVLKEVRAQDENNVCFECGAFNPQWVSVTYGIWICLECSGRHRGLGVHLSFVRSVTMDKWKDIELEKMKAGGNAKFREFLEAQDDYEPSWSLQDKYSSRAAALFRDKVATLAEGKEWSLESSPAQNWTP
#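 material = rat Arfgap1 catalytic domain, aa 1-136 | also added = human ARF1(Δ1-17)-GTP substrate | compound dosing = one concentration, 16.5 µM, DMSO 1.26% | times = GTP hydrolysis reaction 2 h at 25 °C | measured by = FP, GDP Alexa 633 tracer displaced from anti-GDP antibody, 620/688 nm | evaluation = percent inhibition of Arfgap1-stimulated GTP hydrolysis | replication = single well per compound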
# MsrA inh: bovine MsrA enzyme inhibitors, primary screen, biochemical, absorbance, HTS; Methionine sulfoxide reductase A (Bos taurus); purified bovine MsrA, absorbance read-out; inhibition, % at 15.5 µM; 360,000 tested, 0.75% active; AID 651718, 2012; in the data active = inhibition above about 4.5%;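 also: 0% = vehicle wells with enzyme and 100% = reference inhibitor wells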
# ASAP1 inh: inhibitors of human ASAP1 ArfGAP activity, primary screen, biochemical, fluorescence polarization; 360,000 tested, 0.19% active; inhibition, % at 16.5 µM; Arf-GAP with SH3 domain, ANK repeat and PH domain-containing protein 1 (Homo sapiens), …; ASAP1-stimulated ARF1 GTP hydrolysis, GDP FP detection; in the data active = inhibition above about 25%;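 also: 0% = vehicle with enzyme and substrate and 100% = no enzyme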
# HGIII-sPLA2 inh: human group III sPLA2 inhibitors, primary screen, biochemical, QFRET, BODIPY PC-A2 liposome substrate | Group 3 secretory phospholipase A2 (Homo sapiens), Q9NZ20 | QFRET BODIPY PC-A2 liposome hydrolysis, fluorescence | inhibition, % at 12.2 µM | 370,000 tested, 0.56% active | AID 743126, 2013;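 active = inhibition above mean plus 3 SD of compounds lying within the high and low control bounds, cut at about 19% in these data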;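 also: 0% = median of test compound wells and 100% = no enzyme DMSO wells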
# NR1D1 modulator: modulators of Rev-erb alpha DNA binding, primary screen, biochemical, FITC-DNA, fluorescence polarization, uHTS; AID 1259318, 2017; activity, % at 10 µM; 370,000 tested, 0.79% active; Nuclear receptor subfamily 1 group D member 1 (Homo sapiens), P20393; Rev-erbα–FITC-DNA binding, 90 min;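 active = activity above about 14%, limit read from the data; passing the limit was not always enough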;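 also: 0% = DMSO wells with 35 nM protein and 100% = DMSO wells with 750 nM protein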
# ARFGAP1 confirm: ARFGAP1 inhibitor hit confirmation, biochemical, fluorescence polarization, triplicate; shares compounds with ARFGAP1 inh; ARFGAP1-stimulated ARF1 GTP hydrolysis, GDP tracer FP; inhibition, % at 16.5 µM; 890 tested, 30% active;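 active = average inhibition over triplicates above the hit cutoff set in the earlier primary screen, cut at about 25% in these data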;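 also: 0% = Arfgap1 plus ARF1-GTP with DMSO and 100% = wells lacking Arfgap1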
# Starred values were filed as active, the others as inactive; · = no result given.
SMILES,MsrA act,ARFGAP1 inh,MsrA inh,ASAP1 inh,HGIII-sPLA2 inh,NR1D1 modulator,ARFGAP1 confirm
Cc1cc(C)cc(NC(=O)Cn2nnc(C(=O)NCc3ccc4c(c3)OCO4)c2N)c1,-1.6,14.2,-0.4,15.3,-4.5,8.7,·
COC(=O)[C@]12C[C@H](CC(=O)NCc3ccc(OC)c(OC)c3)C(=O)N(CCC3=CCCCC3)C1=C[C@H](C1CCCC1)O[C@@H]2C,·,·,·,·,-12.5,-0.4,·
O/N=C\c1ccc2noc(-c3ccc(Cl)cc3)c2c1,-3.7,24.9*,0.3,7.4,-3.2,0.5,28.8*
CC(C)n1c(-c2ccccc2F)n[nH]c1=S,-5.7,-20.3,0.2,-3.6,7.8,0.8,·
Cc1nc2c(c(=O)c3ccccc3n2C)c(=O)n1-c1ccc(F)cc1,-1.7,2.8,0.8,-3.5,7.7,-5.1,·
CC(C)c1cccc(C(C)C)c1NC(=O)OC1CCCCC1,-0.7,28.4*,-1.0,-11.0,1.8,-3.8,4.5
O=C(COC(=O)CNS(=O)(=O)c1ccc2ccccc2c1)Nc1ccccc1Sc1ccccc1,-3.4,29.8*,0.4,7.5,-33.7,3.1,7.5
CC[C@@]1(O)C(=O)OCc2c1cc1n(c2=O)Cc2cc3c(CN(C)C)c(O)ccc3nc2-1,-8.3,24.9*,2.1,24.3,-80.0,16.4,7.6
CNc1nc(-c2c[nH]c3ccccc23)cs1,-1.2,30.8*,-0.1,10.5,11.4,3.5,0.9
COC(=O)[C@]12C[C@H](CC(=O)N3CCCCC3)C(=O)N(CCC3=CCCCC3)C1=C[C@H](C(C)C)O[C@@H]2C1CC1,·,·,·,·,-3.6,-6.1,·
Cc1cc(C)c(Cn2c3ccccc3c3cnn(CC(=O)NCCN4CCOCC4)c(=O)c32)c(C)c1,-3.8,-9.8,-0.5,-19.4,-17.1,1.1,·
Brc1ccc2nc(-c3ccc(CN4CCC5(CC4)CNc4ccccc45)cc3)c(-c3ccccc3)nc2c1,·,25.6*,2.5,4.8,18.2,8.8,7.4
CCOc1ccc(-c2nnn(CC(=O)NCc3ccc4c(c3)OCO4)n2)cc1,-7.3,29.1*,0.8,-2.8,8.4,3.8,11.6
CCOc1ccc(-n2c(SCC(=O)Nc3ccc(S(=O)(=O)Nc4nccs4)cc3)nnc2-c2ccncc2)cc1,·,·,·,·,-32.4,0.9,·
Cn1cc(Cl)c(-c2n[nH]c(=S)n2-c2ccc(F)cc2)n1,0.1,0.5,-0.1,-7.3,1.1,-4.7,·
Cc1ccccc1-c1cc2nc(NCc3ccccc3F)n(C)c(=O)c2s1,-6.5,0.6,1.1,12.9,5.5,-7.5,·
N/C(=N\C(=S)Nc1ccc2c(c1)OCO2)c1ccccc1,-3.4,-4.2,0.8,5.5,14.7,-6.5,·
CC(=O)N[C@@H]1C[C@@H]2O[C@H](CO)CC[C@@H]2O[C@@H]1CCc1ccc(-c2ccc(F)cc2)cc1,·,·,·,·,8.6,2.4,·
O=C(NC1CCCCN(Cc2cccc(Cl)c2)C1=O)c1ccc2ccccc2c1 (centres undefined),·,·,·,·,-5.1,3.4,·
O=C(NCc1cccnc1)c1cc(C2CCCCN2C(=O)OCCF)on1 (centres undefined),-2.5,3.1,-0.1,-4.6,9.6,-8.4,·
Cn1c(=O)cc(SCC(=O)NCCCN2CCN(c3ccc(F)cc3)CC2)c2ccccc21,-2.5,37.6*,-0.7,0.7,-5.2,0.1,7.8
CC1CCCN(C(=O)Cn2nnc(-c3cccnc3)n2)C1 (centres undefined),-13.8,26.3*,-0.5,-6.2,4.8,-4.6,8.2
Cc1sc(NC(=O)CSc2nnc(COc3ccccc3)n2C)c(C#N)c1C,-1.0,24.6*,-0.9,5.0,3.6,-5.7,10.8
Cc1ccc2cc(CCNC(=O)C(C)(C)C)c(=O)[nH]c2c1,2.1,27.5*,1.5,5.1,4.3,-3.9,-5.4
